Source: PubChem (several laboratories)
This is a sample that favours compounds with a hit; in the whole collection about 3.7% have one here.
m-calpain inh: blocks pig calpain II enzyme activity | purified calpain II, fluorogenic peptide substrate, 30 min | 220,000 compounds, 0.37% hits | inhibition, % at 16 µM;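 active = inhibition above about 50%, limit read from the data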
Arbovirus anti: antivirals against arbovirus infection | inhibition, % at 10 µM | AID 1251 | arbovirus infection cell-based antiviral screen | 200,000 compounds, 0.37% hits; in the data active = inhibition above about 30%
ROMK primary: modulates human ROMK potassium channel activity; P48048; Tet-inducible ROMK, thallium flux fluorescence; actives lie on both sides; B-score at 10 µM; 130,000 compounds, 2% hits;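 active = signal ratio slope over the read window, or its plate-corrected B-score, at least 3 SD from the plate mean, either direction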;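 also: B-score of the F/F0 ratio slope over 7 to 12 s after thallium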
KCC2 mod: modulators of human KCC2 chloride dependent transport; Q9H2X9; KCC2 cells, thallium flux FluoZin-2 fluorescence; B-score of Tl+ flux slope (higher = more flux/activation; lower = inhibition) at 10 µM; 190,000 compounds, 2.2% hits;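 active = thallium flux slope and its plate-corrected score both differing from the plate sample mean at a set confidence after two filtering rounds, in either direction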;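 also: slope of fluorescence scaled to starting intensity during 10 to 20 s after thallium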
PKD1 kinase inh: blocks activity of human protein kinase D1; Q15139; PKD1 kinase fluorescence polarization assay; inhibition, % (no concentration beside the values); 200,000 compounds, 0.056% hits; AID 797; in the data active = inhibition above about 50%
Mdm2 ligase inh: blocks human Mdm2 ubiquitin ligase activity | Q00987 | cell-based MDM2 ubiquitination luciferase reporter, 2 h; 0 = plate control, 100 = twice control, blank-subtracted | signal enhancement, % at 5 µM | 210,000 compounds, 0.11% hits;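 active = signal enhancement of 30% or more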;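 also: luminescence tracks abundance of the self-degrading MDM2-luciferase fusion protein; higher signal means inhibition of MDM2 E3 ligase activity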
Target sequence (Q00987 whole entry, looked up, the tested form may be a part): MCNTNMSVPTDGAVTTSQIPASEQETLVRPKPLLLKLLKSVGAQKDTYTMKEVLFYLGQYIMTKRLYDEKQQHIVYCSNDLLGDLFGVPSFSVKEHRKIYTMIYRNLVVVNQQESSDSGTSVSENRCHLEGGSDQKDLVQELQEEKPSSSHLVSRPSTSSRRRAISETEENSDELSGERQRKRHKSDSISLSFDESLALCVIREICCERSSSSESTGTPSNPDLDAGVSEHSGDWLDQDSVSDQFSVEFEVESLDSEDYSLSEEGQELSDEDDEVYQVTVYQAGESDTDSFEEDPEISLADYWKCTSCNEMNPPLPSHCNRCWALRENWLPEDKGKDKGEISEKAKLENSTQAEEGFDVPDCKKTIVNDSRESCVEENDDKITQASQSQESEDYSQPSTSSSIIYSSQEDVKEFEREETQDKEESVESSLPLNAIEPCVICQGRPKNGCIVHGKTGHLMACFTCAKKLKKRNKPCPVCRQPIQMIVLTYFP
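Buffer or medium: Cells held in DMEM | Assay system: Stable mammalian line carrying autodegrading MDM2–luciferase fusion reporter | Quantity: 2000 cells/well | Times: 4 h settle plus 2 h compound, 37 °C | Doses: One concentration, 5 µM, with 0.2% DMSO | Technique: Luminescence with SteadyLite reagent, 15 min at room temperature | Benchmarks: Plate controls and plate blanks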
ROMK retest: human ROMK channel modulation, retest confirmation; normalized thallium flux (F/F0 slope) at 10 µM; ROMK thallium flux, fluorescence ratio; active compounds read low; 3,000 compounds, 54% hits; shares compounds with ROMK primary;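 active = Flux at 10 µM at least 3 SD below or above vehicle control mean in one or both replicates; inconclusive = no clear call, values can overlap the other calls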
Each line names hits and unclear results; the compound was inactive in the other large screens (follow-up assays come after a bar, where shown).

COc1ccc(C(C)(C)C)cc1NC(=O)COC(=O)C(C)C	none
O=c1c2ccccc2nc(-c2ccccc2Cl)n1O	ROMK primary 2.78 | ROMK retest inactive
O=C(COc1ccc(Br)cc1CNC1CCCCC1)NCCc1ccccc1	ROMK primary -5.2 | ROMK retest 0.048
CCOC(=O)CS(=O)(=O)c1nc(-c2ccccc2)cc(C(F)(F)F)n1	ROMK primary -4.5 | ROMK retest 0.059
COc1ccccc1NC(=O)c1sc2nc(Cc3ccccc3)cc(C(F)(F)F)c2c1N	ROMK primary -5.5 | ROMK retest 0.048
O=C(CSc1nnc(COc2ccccc2)o1)c1ccccc1	none (no result: KCC2 mod)
Oc1c(C=Nc2cccnc2)sc2ccccc12	none
CCOC(=O)C1=C(C)N(c2ccccc2)C(=O)C1CC(=O)O (stereo unspecified)	none (no result: KCC2 mod)
CCCCC(=O)NC1=NC(=O)C(C)(C)S1	none (no result: ROMK primary, KCC2 mod)
C=CCNC(=O)/C(C#N)=C/c1ccc(SC)cc1	ROMK primary -4.5 | ROMK retest 0.053
Cc1cc(C)c2nc(C(F)(F)F)nc(NCCCN3CCOCC3)c2c1	none (no result: KCC2 mod)
O=C(Cc1cccs1)N(Cc1cccs1)C1(C(=O)NC2CCCC2)CCCCC1	none
COc1ccc(C(=O)/C(C#N)=N/Nc2ccccc2[N+](=O)[O-])cc1	ROMK primary 3.8 | ROMK retest inactive
COc1ccc(CNC(=O)N[C@@H](CC(C)C)C(=O)O)cc1OC	none (no result: Arbovirus anti, PKD1 kinase inh)
CO/N=C\CC(=O)Nc1ccc(Cl)c(Cl)c1	ROMK primary 4.7 | ROMK retest inactive
CC(=O)c1cccc(N2Cc3ccccc3C2=NC(=O)CCl)c1	none
O=C1c2cccc3cccc(c23)C(=O)N1Cc1cccnc1	none (no result: Arbovirus anti, ROMK primary, PKD1 kinase inh)
C(#Cc1ccccc1)C[N+]1(CC#Cc2cccc3ccccc23)CCOCC1	ROMK primary -2.36 | ROMK retest 0.0677
COc1cc2cc(C(c3nnnn3C(C)(C)C)N3CCc4ccccc4C3)c(=O)[nH]c2cc1OC (stereo unspecified)	ROMK primary -3.6 | ROMK retest inconclusive
CC(C)c1ccc2c(c1)CCC1C(C)(CN)CCCC21C (stereo unspecified)	none (no result: Arbovirus anti, ROMK primary, PKD1 kinase inh, Mdm2 ligase inh) | ROMK retest 0.04
CC1CN(C(=O)c2cc3c(s2)CCC3)CC(C)O1 (stereo unspecified)	none (no result: ROMK primary) | ROMK retest inactive
Cc1ccc(S(=O)(=O)CC(=O)c2ccc([N+](=O)[O-])cc2)cc1	none (no result: Arbovirus anti, ROMK primary, PKD1 kinase inh) | ROMK retest inactive
Cc1nn(CC(=O)c2ccc(Cl)s2)c(C)c1[N+](=O)[O-]	none (no result: KCC2 mod)
COc1cc(/C=C(\C#N)C(=O)c2c[nH]c3ccccc23)cc(OC)c1O	ROMK primary -5.6 | ROMK retest 0.041
CC(=O)C(Sc1ncnc2c1nnn2-c1ccc(F)cc1)C(=O)N(C)C (stereo unspecified)	none (no result: ROMK primary, Mdm2 ligase inh) | ROMK retest inactive
COCCNC(=O)/C(C#N)=C/c1cccc(NC(=O)c2ccccc2Cl)c1	none (no result: ROMK primary) | ROMK retest 0.047
C=CCn1c(COc2cccc(C)c2C)nnc1SCC(=O)N1CCN(c2ccccc2)CC1	none (no result: ROMK primary) | ROMK retest 0.054
COc1cc(O)c(/C=N/NC(=O)c2ccncc2)c(OC)c1[N+](=O)[O-]	none
CCCCCN1N=C(C)CC1=O	ROMK primary 2.7 | ROMK retest inactive
CCOc1ccc(NC(=O)C2CC=CCC2C(=O)O)cc1 (stereo unspecified)	none (no result: ROMK primary, KCC2 mod) | ROMK retest inactive
O=C(CSc1nnc(CNc2cccc(C(F)(F)F)c2)n1Cc1ccco1)NCc1ccco1	none (no result: ROMK primary)
COc1ccc(OC)c(NC(=O)C2COc3ccccc3O2)c1 (stereo unspecified)	none (no result: ROMK primary)
COCCCN=C1NN=C(c2cc(C)n(Cc3ccco3)c2C)CS1	ROMK primary 1.3 | ROMK retest inactive
CNC(=S)N(Cc1ccccc1)Cc1cccnc1	ROMK primary -12 (no result: Arbovirus anti, PKD1 kinase inh) | ROMK retest inactive
O=C(CNC(=O)c1ccc(S(=O)(=O)N2CCCC2)cc1)N/N=C/c1c(Cl)cccc1Cl	none
CCCNc1cc(C)c(C#N)c2nc3ccccc3n12	none
Cc1cccc(NC(=S)N2CCN(S(=O)(=O)c3cccc(F)c3)CC2)c1	none
COc1ccc(C(NC(=O)C2CCCCC2)c2c(O)ccc3ccccc23)cc1 (stereo unspecified)	none
O=c1oc2ccccc2cc1-c1csc(Cc2nc(-c3ccc(Br)cc3)cs2)n1	none (no result: ROMK primary, KCC2 mod)
CCC(C)(C)n1nnnc1C(c1cc2cc(OC)c(OC)cc2[nH]c1=O)N1CCc2ccccc21 (stereo unspecified)	none (no result: ROMK primary)
COc1cccc(/C=C(/C#N)c2ccc(Cl)cc2)c1OCc1cccc(C(=O)O)c1	ROMK primary 2.4 | ROMK retest inactive
O=C(N/N=C/C(Br)=C\c1ccccc1)c1cccs1	none (no result: Arbovirus anti, ROMK primary, PKD1 kinase inh)
S=C(NCCc1ccccc1)N1CCN(C23CC4CC(CC(C4)C2)C3)CC1	ROMK primary -7.9 | ROMK retest inconclusive
CCOc1cc(N2CCOCC2)c(OCC)cc1NC(=O)c1cc(-c2ccco2)nc2ccccc12	none (no result: ROMK primary) | ROMK retest 0.066
COc1ccc(-n2c(Cc3ccccc3)nnc2SCc2ccc([N+](=O)[O-])cc2)cc1	ROMK primary -2.3 | ROMK retest 0.06
COc1ccccc1S(=O)(=O)Cc1ccc(C(=O)NC2CCCCC2)o1	none (no result: ROMK primary) | ROMK retest inactive
O=C(/C=C/c1ccc(F)cc1)N1CCN(S(=O)(=O)/C=C/c2ccccc2)CC1	ROMK primary 3 | ROMK retest inactive
c1coc(CNc2ncnc3c2oc2ccccc23)c1	ROMK primary -3.54 (no result: KCC2 mod) | ROMK retest 0.0614
COc1ccccc1N1CCN(C(=O)CSc2nnc3c4ccccc4nc(Cc4ccccc4)n23)CC1	none (no result: ROMK primary) | ROMK retest inactive
Cc1ccc(NC(=O)/C(C#N)=C(\N)C(Cl)(Cl)Cl)nc1	ROMK primary -5.5 | ROMK retest 0.035
CCn1cc(/C=N/NC(=O)c2cc3c(ccc4ccccc43)o2)c2ccccc21	none
Cc1cc(C)nc(/N=C2\NC(=O)CC(C(=O)O)N2c2ccc(Cl)cc2)n1 (stereo unspecified)	none (no result: ROMK primary) | ROMK retest inactive
Cc1sc2nc(CN3CCCCC3)nc(N3CCN(C(=O)c4ccco4)CC3)c2c1C	none
COc1cc(NC(C)CCCN)c2ncccc2c1Oc1ccccc1 (stereo unspecified)	ROMK primary -3.6 | ROMK retest 0.065
CCn1cc(C(=O)N2CCc3ccccc32)c(=O)c2cc(S(=O)(=O)N(C)C3CCCCC3)ccc21	ROMK primary -2.8 | ROMK retest inactive
Cc1ccc(CNC(=O)CNS(=O)(=O)c2cccc3nsnc23)cc1	none (no result: ROMK primary)
N#CC(C#N)=C1C=CC=CN1/C(=C\c1ccccc1)C(=O)c1cccs1	none (no result: ROMK primary) | ROMK retest 0.0567
N#C/C(=C\c1ccc(N2CCOCC2)o1)c1ccccc1	none (no result: ROMK primary)
Cc1ccc2c(N)c(C#N)sc2n1	ROMK primary 3.4 | ROMK retest inactive
